Data: ChEMBL document CHEMBL1128671, “New (2-methoxyphenyl)piperazine derivatives as 5-HT1A receptor ligands with reduced alpha 1-adrenergic activity. Synthesis and structure-affinity relationships” (J Med Chem, 1995)

Experiments:
[1] = target: T1, 5-hydroxytryptamine receptor 1A (Rattus norvegicus, UniProt P19327); assay: In vitro ability to displace [3H]8-OH-DPAT from 5-hydroxytryptamine 1A receptor sites of rat brain cortex.
T1 sequence (P19327 whole entry): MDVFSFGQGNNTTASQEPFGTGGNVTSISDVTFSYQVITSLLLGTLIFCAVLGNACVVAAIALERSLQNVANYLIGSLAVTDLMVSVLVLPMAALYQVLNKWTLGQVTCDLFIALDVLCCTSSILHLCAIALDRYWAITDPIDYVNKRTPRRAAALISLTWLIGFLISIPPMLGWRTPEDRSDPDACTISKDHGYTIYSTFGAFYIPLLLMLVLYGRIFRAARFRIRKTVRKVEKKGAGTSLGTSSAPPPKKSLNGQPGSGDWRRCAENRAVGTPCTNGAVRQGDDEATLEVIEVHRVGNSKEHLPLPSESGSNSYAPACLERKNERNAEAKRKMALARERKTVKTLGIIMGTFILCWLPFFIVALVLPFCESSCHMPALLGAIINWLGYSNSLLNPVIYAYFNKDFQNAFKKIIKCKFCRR
Outline: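 Male Wistar rat cerebral cortex membranes in 50 mM Tris-HCl with 4 mM CaCl2, 0.1% ascorbate and 10 μM pargyline. Nonspecific binding defined with 10 μM 5-HT. Read by filtration and scintillation counting. Twelve displacer concentrations, triplicate samples, two experiments. IC50/Ki obtained by nonlinear regression.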

[2] = target: Adrenergic receptor alpha-1 (Oryctolagus cuniculus); assay: Antagonistic activity at Alpha-1 adrenergic receptor was performed on ring segments of rabbit thoracic aorta contracted by noradrenaline.

Ki [1] [nM]	pA2 [2]	Structure (SMILES)
1.53	–	COc1ccccc1N1CCN(CCCCNC(=O)c2sccc2C)CC1
17.5	–	COc1ccccc1N1CCN(CCCCNC(=O)Cc2ccsc2)CC1
3.8	< 7	COc1ccccc1N1CCN(CCCCNC(=O)c2ccc(C)s2)CC1
3.34	–	COc1ccccc1N1CCN(CCCCNC(=O)c2sccc2Cl)CC1
2.34	9.16	COc1ccccc1N1CCN(CCCCNC(=O)c2cccs2)CC1
32.1	–	COc1ccccc1N1CCN(CCCCNC(=O)c2sccc2OC)CC1
321	–	COc1ccccc1N1CCN(CCCNC(=O)c2cccnc2)CC1
6.83	< 7	COc1ccccc1N1CCN(CCNC(=O)c2ccsc2)CC1
12.5	–	COc1ccccc1N1CCN(CCCCNC(=O)c2ccc[nH]2)CC1
2.2	–	COc1ccccc1N1CCN(CCCCNC(=O)c2ccsc2)CC1

Further lines, the compound ahead of its results:

Structure (SMILES)	Ki [1] [nM]	pA2 [2]
COc1ccccc1N1CCN(CCCCNC(=O)C2CC3CCC2C3)CC1 (stereo not given)	0.23	–
COc1ccccc1N1CCN(CCCCNC(=O)C2CC3C=CC2C3)CC1 (stereo not given)	0.38	8.53
COc1ccccc1N1CCN(CCNC(=O)c2ccc(C)s2)CC1	2.29	–
COc1ccccc1N1CCN(CCNC(=O)c2sccc2C)CC1	3.09	–
COc1ccccc1N1CCN(CCCNC(=O)c2ccc[nH]2)CC1	201	–
COc1ccccc1N1CCN(CCCCNC(=O)c2cccn2C)CC1.O=C(O)/C=C/C(=O)O	0.74	7.72
COc1ccccc1N1CCN(CCNC(=O)Cc2ccsc2)CC1	32.3	–
COc1ccccc1N1CCN(CCNC(=O)C2CC3CCC2C3)CC1 (stereo not given)	0.12	–
COc1ccccc1N1CCN(CCCCNC(=O)C2CCC3CCCC32)CC1 (stereo not given)	0.63	–
COc1ccccc1N1CCN(CCCCNC(=O)C2CCCC2)CC1	1.88	–
COc1ccccc1N1CCN(CCNC(=O)C2CCCC2)CC1	4.68	–
COc1ccccc1N1CCN(CCCCNC(=O)c2cccnc2)CC1	25.2	–
COc1ccccc1N1CCN(CCNC(=O)C2CC3C=CC2C3)CC1 (stereo not given)	0.27	–
COc1ccccc1N1CCN(CCNC(=O)C2CCC3CCCC32)CC1 (stereo not given)	0.24	–
COc1ccccc1N1CCN(CCNC(=O)c2cccnc2)CC1	362	–
COc1ccccc1N1CCN(CCNC(=O)c2ccc[nH]2)CC1	20.3	–
COc1ccccc1N1CCN(CCCNC(=O)C2CCC3CCCC32)CC1 (stereo not given)	11.6	–
COc1ccccc1N1CCN(CCNC(=O)c2cccn2C)CC1	1.19	< 7
COc1ccccc1N1CCN(CCCCNC(=O)c2ccco2)CC1	55.7	–
